{
  "source": "ChEMBL document CHEMBL1155908",
  "about": "“Muscarinic receptor 1 agonist activity of novel N-arylthioureas substituted 3-morpholino arecoline derivatives in Alzheimer's presenile dementia models” (Bioorg Med Chem, 2008)",
  "key": {"Cortex": {"system": "Cortex", "assay": "Stimulation of (1,4,5)-trisphosphate formation in Wistar rat cerebral cortex relative to basal", "type": "functional", "set-up": "concentration or dose not given beside the values", "how_it_was_run": "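Rat cerebral cortex slices were labelled with [3H]myoinositol, then stimulated with compound at 1–500 µmol/l. Basal IP3 was measured, and acetylcholine iodide served as the reference stimulus. [3H]IP3 formed was counted by liquid scintillation. Values are mean and SD of three experiments, each run in duplicate.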"}, "[1]": {"biological_target": "T1, Muscarinic acetylcholine receptor M1 (Rattus norvegicus, UniProt P08482)", "T1 sequence (P08482 whole entry)": "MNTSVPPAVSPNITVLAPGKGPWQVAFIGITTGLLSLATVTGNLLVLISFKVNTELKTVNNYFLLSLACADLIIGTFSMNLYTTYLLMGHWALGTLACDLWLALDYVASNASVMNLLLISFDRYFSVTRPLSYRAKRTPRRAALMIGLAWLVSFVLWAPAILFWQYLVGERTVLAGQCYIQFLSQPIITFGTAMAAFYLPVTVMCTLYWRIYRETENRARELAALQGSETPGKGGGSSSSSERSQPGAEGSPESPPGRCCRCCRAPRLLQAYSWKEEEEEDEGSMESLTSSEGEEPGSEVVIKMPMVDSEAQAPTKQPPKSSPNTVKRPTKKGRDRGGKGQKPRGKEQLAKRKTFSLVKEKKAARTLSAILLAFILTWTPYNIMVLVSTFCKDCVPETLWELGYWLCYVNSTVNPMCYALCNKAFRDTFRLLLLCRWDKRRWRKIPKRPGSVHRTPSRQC", "assay": "Displacement of [3H]QNB from muscarinic M1 receptor Wistar rat cortex synaptosomal membrane", "how_it_was_run": "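Male Wistar rat cortex synaptosomal membranes were prepared in Tris–HCl 50 mmol/L pH 7.4 with 0.32 mol/L sucrose, spun at 1000g then 32,000g at 4 °C, and resuspended in 50 mmol/L phosphate buffer pH 7.4 with MgCl2. Membrane protein was incubated with 0.2 nM [3H]QNB and displacer for 2 h at 37 °C, then GF/B filtered and counted by scintillation. IC50 and Ki were obtained by curve analysis.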"}, "Rattus norvegicus [2]": {"species": "Rattus norvegicus", "assay": "Reversal of scopolamine-induced memory loss in Wistar rat assessed as reduction of number of mistakes relative to control", "type": "functional", "how_it_was_run": "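Passive avoidance step-down task run on male Wistar rats, 200–250 g, n = 8, with scopolamine-induced memory loss. Mistakes were counted. The dose range tested was 0.05–0.2 mg/kg, and 0.1 mg/kg was used in the in vivo studies.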"}, "Rattus norvegicus [3]": {"species": "Rattus norvegicus", "assay": "Reversal of scopolamine-induced learning impairment and memory loss in Wistar rat on elevated plus maze assessed as transfer latency time on day 2 relative to control", "type": "functional", "how_it_was_run": "(§1)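 Elevated plus maze, male Wistar rats. Scopolamine alone or with compound was given 30 min before a 90 s exploration, and saline 0.9% was given to controls. Transfer latency from the open-arm end to a closed arm was timed on day 1, then retested in the same animals on day 2. Mean ± SEM.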"}, "Rattus norvegicus [4]": {"species": "Rattus norvegicus", "assay": "Reversal of scopolamine-induced learning impairment and memory loss in Wistar rat on elevated plus maze assessed as transfer latency time on day 1 relative to control", "type": "functional", "how_it_was_run": "as §1"}, "Rattus norvegicus [5]": {"species": "Rattus norvegicus", "assay": "Effect on scopolamine-induced spartial working memory loss in Wistar rat on Y maze assessed as alteration behavior", "type": "functional", "how_it_was_run": "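Y maze, male Wistar rats, 200–250 g. Compound plus scopolamine was given 30 min before free exploration. Arm entries were recorded visually. Alternation was scored as successive entries into all three arms over overlapping triplets. Percent alternation = actual alternations / (total entries − 2) × 100.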"}},
  "note": "Calls of active or inactive are those of the source. No cut-off for these calls is given here.",
  "data": [
    {"compound": "CC(=O)OCC[N+](C)(C)C", "note": "[ACETYLCHOLINE]", "values": [
      {"measurement": "Activity", "setting": "Cortex", "value": 268, "unit": "%"}
    ]},
    {"compound": "CN1CCC=C(C2CN(C(=S)Nc3ccc(Cl)cc3Cl)CCO2)C1", "note": "(centres undefined)", "values": [
      {"measurement": "IC50", "setting": "[1]", "value": 112, "unit": "µM"},
      {"measurement": "Ki", "setting": "[1]", "value": 31, "unit": "µM"},
      {"measurement": "Activity", "setting": "Rattus norvegicus [2]", "value": "Active"},
      {"measurement": "Activity", "setting": "Cortex", "value": 116, "unit": "%"}
    ]},
    {"compound": "COc1cccc(NC(=S)N2CCOC(C3=CCCN(C)C3)C2)c1", "note": "(centres undefined)", "values": [
      {"measurement": "IC50", "setting": "[1]", "value": 120, "unit": "µM"},
      {"measurement": "Ki", "setting": "[1]", "value": 41, "unit": "µM"},
      {"measurement": "Activity", "setting": "Rattus norvegicus [2]", "value": "Active"},
      {"measurement": "Activity", "setting": "Cortex", "value": 106, "unit": "%"}
    ]},
    {"compound": "CN1CCC=C(C2CN(C(=S)Nc3cccc(Cl)c3)CCO2)C1", "note": "(centres undefined)", "values": [
      {"measurement": "IC50", "setting": "[1]", "value": 236, "unit": "µM"},
      {"measurement": "Ki", "setting": "[1]", "value": 85, "unit": "µM"},
      {"measurement": "Activity", "setting": "Cortex", "value": 103, "unit": "%"}
    ]},
    {"compound": "CN1CCC=C(C2CN(C(=S)Nc3ccccc3)CCO2)C1", "note": "(centres undefined)", "values": [
      {"measurement": "IC50", "setting": "[1]", "value": 153, "unit": "µM"},
      {"measurement": "Ki", "setting": "[1]", "value": 49, "unit": "µM"},
      {"measurement": "Activity", "setting": "Cortex", "value": 101, "unit": "%"}
    ]},
    {"compound": "CN1CCC=C(C2CN(C(=S)Nc3ccccc3Cl)CCO2)C1", "note": "(centres undefined)", "values": [
      {"measurement": "IC50", "setting": "[1]", "value": 515, "unit": "µM"},
      {"measurement": "Ki", "setting": "[1]", "value": 214, "unit": "µM"},
      {"measurement": "Activity", "setting": "Cortex", "value": 100, "unit": "%"},
      {"measurement": "Activity", "setting": "Rattus norvegicus [3]", "value": 43, "unit": "s"},
      {"measurement": "Activity", "setting": "Rattus norvegicus [4]", "value": 60, "unit": "s"}
    ]},
    {"compound": "COc1ccc(NC(=S)N2CCOC(C3=CCCN(C)C3)C2)cc1", "note": "(centres undefined)", "values": [
      {"measurement": "Activity", "setting": "Rattus norvegicus [5]", "value": 60, "unit": "%"},
      {"measurement": "IC50", "setting": "[1]", "value": 15, "unit": "µM"},
      {"measurement": "Ki", "setting": "[1]", "value": 4, "unit": "µM"},
      {"measurement": "Activity", "setting": "Rattus norvegicus [2]", "value": 10},
      {"measurement": "Activity", "setting": "Cortex", "value": 178, "unit": "%"},
      {"measurement": "Activity", "setting": "Rattus norvegicus [3]", "value": "Active"},
      {"measurement": "Activity", "setting": "Rattus norvegicus [4]", "value": "Active"}
    ]},
    {"compound": "CN1CCC=C(C2CN(C(=S)Nc3ccc(F)cc3)CCO2)C1", "note": "(centres undefined)", "values": [
      {"measurement": "Activity", "setting": "Rattus norvegicus [5]", "value": 61, "unit": "%"},
      {"measurement": "IC50", "setting": "[1]", "value": 31, "unit": "µM"},
      {"measurement": "Ki", "setting": "[1]", "value": 7, "unit": "µM"},
      {"measurement": "Activity", "setting": "Rattus norvegicus [2]", "value": 11},
      {"measurement": "Activity", "setting": "Cortex", "value": 155, "unit": "%"},
      {"measurement": "Activity", "setting": "Rattus norvegicus [3]", "value": "Active"},
      {"measurement": "Activity", "setting": "Rattus norvegicus [4]", "value": "Active"}
    ]},
    {"compound": "CN1CCC=C(C2CN(C(=S)Nc3ccccc3F)CCO2)C1", "note": "(centres undefined)", "values": [
      {"measurement": "Activity", "setting": "Rattus norvegicus [5]", "value": 58, "unit": "%"},
      {"measurement": "IC50", "setting": "[1]", "value": 67, "unit": "µM"},
      {"measurement": "Ki", "setting": "[1]", "value": 15, "unit": "µM"},
      {"measurement": "Activity", "setting": "Rattus norvegicus [2]", "value": "Active"},
      {"measurement": "Activity", "setting": "Cortex", "value": 129, "unit": "%"}
    ]},
    {"compound": "CN1CCC=C(C2CN(C(=S)Nc3ccc(Cl)cc3)CCO2)C1", "note": "(centres undefined)", "values": [
      {"measurement": "Activity", "setting": "Rattus norvegicus [5]", "value": 64, "unit": "%"},
      {"measurement": "IC50", "setting": "[1]", "value": 1.2, "unit": "µM"},
      {"measurement": "Ki", "setting": "[1]", "value": 0.31, "unit": "µM"},
      {"measurement": "Activity", "setting": "Rattus norvegicus [2]", "value": 10},
      {"measurement": "Activity", "setting": "Cortex", "value": 216, "unit": "%"},
      {"measurement": "Activity", "setting": "Rattus norvegicus [3]", "value": 9, "unit": "s"},
      {"measurement": "Activity", "setting": "Rattus norvegicus [4]", "value": 34, "unit": "s"}
    ]},
    {"compound": "COc1ccccc1NC(=S)N1CCOC(C2=CCCN(C)C2)C1", "note": "(centres undefined)", "values": [
      {"measurement": "IC50", "setting": "[1]", "value": 362, "unit": "µM"},
      {"measurement": "Ki", "setting": "[1]", "value": 98, "unit": "µM"},
      {"measurement": "Activity", "setting": "Cortex", "value": 100, "unit": "%"}
    ]}
  ]
}
